Measurements as given in ChEMBL document CHEMBL4428043, “Fragment-Based Discovery of Dual JC Virus and BK Virus Helicase Inhibitors” (J Med Chem, 2016).

Tests used:
Large T antigen = molecular target: T1, Large T antigen (JC polyomavirus, UniProt P03072); assay: Inhibition of helicase activity of JC polyomavirus LTAg (E264 to D628 residues) expressed in Escherichia coli using Cy5/BHQ3 dsDNA pre-incubated for 20 mins and measured after 120 to 180 mins by fluorescence based assay
T1 sequence (P03072 whole entry): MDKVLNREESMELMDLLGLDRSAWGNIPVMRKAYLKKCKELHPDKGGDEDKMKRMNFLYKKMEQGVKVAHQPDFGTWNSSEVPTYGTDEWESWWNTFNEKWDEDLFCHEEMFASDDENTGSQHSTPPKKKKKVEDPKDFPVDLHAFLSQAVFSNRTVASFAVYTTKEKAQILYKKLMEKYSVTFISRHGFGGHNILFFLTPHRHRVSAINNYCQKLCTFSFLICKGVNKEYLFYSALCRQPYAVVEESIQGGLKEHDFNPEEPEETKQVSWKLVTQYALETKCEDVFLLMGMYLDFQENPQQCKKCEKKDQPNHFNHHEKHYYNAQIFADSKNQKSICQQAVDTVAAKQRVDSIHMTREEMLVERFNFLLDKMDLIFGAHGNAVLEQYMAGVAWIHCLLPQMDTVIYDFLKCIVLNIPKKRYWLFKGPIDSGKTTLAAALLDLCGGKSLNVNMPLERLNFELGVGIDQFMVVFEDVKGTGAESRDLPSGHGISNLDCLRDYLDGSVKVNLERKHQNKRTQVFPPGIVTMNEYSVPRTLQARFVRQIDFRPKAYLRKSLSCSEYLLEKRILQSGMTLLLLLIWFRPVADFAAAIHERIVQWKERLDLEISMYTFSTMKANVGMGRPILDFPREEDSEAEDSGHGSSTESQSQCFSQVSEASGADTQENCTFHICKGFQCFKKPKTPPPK

[1] = Inhibition of helicase activity of BK polyomavirus LTAg (E265 to D629 residues) expressed in Escherichia coli using Cy5/BHQ3 dsDNA pre-incubated for 20 mins and measured after 120 to 180 mins by fluorescence based assay; design: species or system Betapolyomavirus hominis
[2] = Cytotoxicity against […] G144 […] cells; assay type: cell-based
JC polyomavirus = assay: Antiviral activity against JC polyomavirus infected in […] G144 […] cells assessed as reduction in late viral protein and viral capsid protein VP1 incubated for 72 hrs by branched DNA assay; assay type: functional, organism-based
Summary of the method: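 G144 […] cells plated on poly-ornithine (0.005%)/laminin (10 µg/ml)-coated flasks, infected with MAD4 JCV at MOI = 1 TCID₅₀ for 24 hr, then replated at 5,000 cells/well in differentiation medium. Compounds added in DMSO (0.5% final) for 72 hr. Lysates denatured with NaOH at 52°C for 30 min; VP1 DNA measured by bDNA capture probes. EC50 from four-parameter curve fit.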

Row | SMILES | IC50 (Large T antigen) | IC50 [1] | CC50 [2] | EC50 (JC polyomavirus)
1 | c1cc2c(c(-c3nn4cnnc4s3)c1)OCCC2 | 15.5 µM | 24 µM |  | 
2 | COc1ccccc1-c1nc2ccncc2s1 | 5 µM | 10.7 µM | > 50 µM | 1.5 µM
3 | CC(=O)Nc1ccc(Oc2ccccc2-c2nc3ccncc3s2)cc1 | 0.9 µM | 1.6 µM | > 50 µM | 48 µM
4 | c1ccc(-c2nn3cnnc3s2)c(OCCC2CCOCC2)c1 | 5.8 µM | 8.4 µM | > 50 µM | 15 µM
5 | c1ccc(Oc2ccccc2-c2nn3cnnc3s2)cc1 | 4.9 µM | 3.7 µM | > 50 µM | 34 µM
6 | CC(=O)Nc1ccc(Oc2ncccc2-c2nc3ccncc3s2)cc1 | 0.6 µM |  | > 50 µM | 40 µM
7 | CCOc1ccccc1-c1nn2cnnc2s1 | 18 µM |  | > 65 µM | 44 µM
8 | c1cc2c(c(-c3nn4cnnc4s3)c1)OCC2 | 13.5 µM | 21 µM | > 50 µM | > 16 µM
9 | CCOc1ccccc1-c1nc2ccncc2s1 | 9.1 µM | 8 µM | > 50 µM | 7.4 µM
10 | c1cc2c(c(-c3nc4ccncc4s3)c1)OCC2 | 8.7 µM | 15 µM | > 50 µM | 0.26 µM
11 | c1ccc(Oc2ncccc2-c2nc3ccncc3s2)cc1 | 1.4 µM | 1.3 µM | > 50 µM | 3.8 µM
12 | c1ccc(Oc2ccccc2-c2nc3ccncc3s2)cc1 | 10.5 µM | 10.2 µM | > 50 µM | 36 µM
13 | COc1ccccc1-c1nn2cnnc2s1 | 19.4 µM | 29 µM | > 80 µM | > 60 µM
14 | c1ccc(Oc2ncccc2-c2nn3cnnc3s2)cc1 | 8.8 µM | 11 µM | > 50 µM | 76 µM
15 | c1ccc(-c2nc3ccncc3s2)c(OCCC2CCOCC2)c1 | 9.6 µM | 11 µM | > 50 µM | 7.7 µM

Continued, in another order:

Row | IC50 (Large T antigen) | IC50 [1] | SMILES | CC50 [2] | EC50 (JC polyomavirus)
16 | 52 µM | 73 µM | c1ccc(-c2nn3cnnc3s2)c(OCCN2CCOCC2)c1 |  | 
17 | > 80 µM | > 80 µM | COc1cccc(OC)c1-c1nn2cnnc2s1 |  | 
18 | > 80 µM | > 80 µM | COc1ccccc1Cc1nn2cnnc2s1 |  | 
19 | > 80 µM | > 80 µM | CNc1cc2nc(-c3ccccc3OC)sc2cn1 |  | 
20 | 18 µM | 24 µM | COc1ccc(-c2nn3cnnc3s2)c(OC)c1 |  | 
21 | 62 µM | > 80 µM | COc1cccc(-c2nn3cnnc3s2)c1OC |  | 
22 | 28.5 µM | 63 µM | COCCOc1ccccc1-c1nn2cnnc2s1 |  | 
23 | > 80 µM | > 80 µM | COc1ccccc1-c1nc2ccnc(N)c2s1 |  | 
24 | 4.3 µM | 8.7 µM | COc1ccccc1-c1nc2cc(N)ncc2s1 |  | 
25 | > 80 µM | > 80 µM | Cc1ccccc1-c1nn2cnnc2s1 |  | 
26 | > 80 µM | > 80 µM | CN(C)c1ccccc1-c1nn2cnnc2s1 |  | 
27 | 5.5 µM | 7.3 µM | c1ccc(Oc2ccncc2-c2nn3cnnc3s2)cc1 |  | 
28 | > 80 µM | > 80 µM | CCOc1ccccc1-c1nc2cnccc2s1 |  | 
29 | 25 µM | 42 µM | N#CCCCOc1ccccc1-c1nn2cnnc2s1 |  | 
30 | 37 µM | 53 µM | Oc1ccccc1-c1nc2ccncc2s1 |  | 
31 | 6.3 µM | 17 µM | c1ccc(-c2nn3cnnc3s2)c(OCC2CCOCC2)c1 |  | 
32 | > 80 µM | > 80 µM | Nc1ccccc1-c1nn2cnnc2s1 |  | 
33 | > 80 µM | > 80 µM | c1ccc(C2CC2)c(-c2nn3cnnc3s2)c1 |  | 
34 | > 80 µM | > 80 µM | c1ccc(Oc2ncncc2-c2nn3cnnc3s2)cc1 |  | 
35 | > 80 µM | > 80 µM | Oc1ccccc1-c1nn2cnnc2s1 |  | 
